Here are results for 17 compounds from ChEMBL document CHEMBL3351826, “Synthesis of pyrazolo[4,3-e][1,2,4]triazine sulfonamides, novel Sildenafil analogs with tyrosinase inhibitory activity” (Bioorg Med Chem, 2014).

Assay [1] in a line: Inhibition of Leptosphaeria sacchari tyrosinase using L-DOPA as substrate incubated for 10 mins prior to substrate addition […] by spectrophotometry.
The subject of assay [2] is Leptosphaeria sacchari. Put plainly: Inhibition of Leptosphaeria sacchari tyrosinase using L-DOPA as substrate assessed as remaining activity at 0.3 mg/ml incubated for 10 mins prior to substrate addition […] by spectrophotometry.
Assay [3] is filed under the species Oryctolagus cuniculus. Put plainly: Inhibition of rabbit platelet PDE5A using [3H]cGMP as substrate at 1 uM after 30 mins by scintillation proximity assay. The method, boiled down: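 PDE5A isolated from rabbit platelets; tritium scintillation proximity assay in 50 mM Tris-HCl pH 7.5 with 8.3 mM MgCl2 and 1.7 mM EGTA. Compounds tested at 1 µM from DMSO stock, final DMSO <1%. Enzyme limited to ≤15% substrate hydrolysis. Duplicates. % inhibition = [1 − (CPM sample − blank)/(CPM water control − blank)] × 100.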
For orientation: In a scintillation proximity assay essentially only radioactivity close to the scintillant gives light.

For assay [4], the system named is Leptosphaeria sacchari. Nature of the assay: Inhibition of Leptosphaeria sacchari tyrosinase using L-DOPA as substrate at 0.3 mg/ml incubated for 10 mins prior to substrate addition […] by spectrophotometry.
Assay [5] concerns Leptosphaeria sacchari. Put plainly: Inhibition of Leptosphaeria sacchari tyrosinase using L-DOPA as substrate at 1 mM incubated for 10 mins prior to substrate addition […] by spectrophotometry.
The test system of assay [6] is Leptosphaeria sacchari. Put plainly: Inhibition of Leptosphaeria sacchari tyrosinase using L-DOPA as substrate at 0.1 mM incubated for 10 mins prior to substrate addition […] by spectrophotometry.

Structures are written as SMILES. In brackets after ≈: the same amount, converted by molar mass. Activity calls are given as the source filed them. The calls are words filed in the database; no cut-off is given here.

In the case of `CCOc1ccc(S(=O)(=O)NCCNS(=O)(=O)c2ccc(OCC)c(-c3nnc4c(n3)c(C)nn4C)c2)cc1-c1nnc2c(n1)c(C)nn2C`, in assay [1], the IC50 (usually the concentration at which inhibition is half-maximal) stood at 900 µg/mL (≈ 1250 µM). Besides, the Activity in assay [2] came to 20.2%. The inhibition (in general, the change of the read-out against control, counted positive when it falls) is 28.1% in assay [3] and 79.7% in assay [4].

In assay [1], `CCOc1ccc(S(=O)(=O)NCCN)cc1-c1nnc2c(n1)c(C)nn2C` had an IC50 of 70 µg/mL (≈ 179 µM). The Activity in assay [2] turned out to be 3.7%. The figures for the inhibition in assay [3] and in assay [4] were 0% and 96.3%, respectively.

`CCOc1ccc(S(=O)(=O)NCCN2CCOCC2)cc1-c1nnc2c(n1)c(C)nn2C` had an IC50 in assay [1] of 150 µg/mL (≈ 325 µM). Also, in assay [2], the Activity is 37.9%. Also, the inhibition came out at 13.3% in assay [3] and 62.1% in assay [4].

Consider `CCOc1ccc(S(=O)(=O)N2CCCN(S(=O)(=O)c3ccc(OCC)c(-c4nnc5c(n4)c(C)nn5C)c3)CC2)cc1-c1nnc2c(n1)c(C)nn2C`, for which the inhibition in assay [3] was 26.7%.

In assay [1], `CCOc1ccc(S(=O)(=O)NCCO)cc1-c1nnc2c(n1)c(C)nn2C` displayed an IC50 of 100 µg/mL (≈ 255 µM). Moreover, the Activity in assay [2] was 60.5%. In addition, in assay [4], the inhibition came to 39.5%.

In assay [3], `CCOc1ccc(S(=O)(=O)N2CCN(S(=O)(=O)c3ccc(OCC)c(-c4nnc5c(n4)c(C)nn5C)c3)CC2)cc1-c1nnc2c(n1)c(C)nn2C` registered an inhibition of 11.4%.

`CCOc1ccc(S(=O)(=O)N2CCCC2)cc1-c1nnc2c(n1)c(C)nn2C`: in assay [1], the IC50 worked out at 90 µg/mL (≈ 224 µM). Further, the Activity in assay [2] turned out to be 39.6%. In addition, the inhibition came out at 24.1% in assay [3] and 60.4% in assay [4].

Take `CCCc1nn(C)c2nnc(-c3cc(S(=O)(=O)N4CCN(C)CC4)ccc3OCC)nc12`: in assay [1], the IC50 is 120 µg/mL (≈ 261 µM). For the same compound, the Activity in assay [2] was determined as 42.9%. Also, the inhibition was 5.8% in assay [3] and 57.1% in assay [4].

Compound `CCCc1nn(C)c2c(=O)[nH]c(-c3cc(S(=O)(=O)N4CCN(C)CC4)ccc3OCC)nc12` yielded an inhibition in assay [3] of 98.9%.

In assay [1], `CCOc1ccc(S(=O)(=O)N2CCCNCC2)cc1-c1nnc2c(n1)c(C)nn2C` came in with an IC50 of 100 µg/mL (≈ 232 µM). Also, the Activity in assay [2] was determined as 33.5%. Further, the inhibition came out at 0.6% in assay [3] and 62.1% in assay [4].

In assay [1], `CCOc1ccc(S(=O)(=O)N2CCOCC2)cc1-c1nnc2c(n1)c(C)nn2C` returned an IC50 of 150 µg/mL (≈ 358 µM). Besides, the Activity in assay [2] turned out to be 48.6%. For the same compound, the inhibition in assay [3] stood at 0%; in assay [4], 51.4%.

In assay [1], `CCOc1ccc(S(=O)(=O)N2CCNCC2)cc1-c1nnc2c(n1)c(C)nn2C` came in with an IC50 of 80 µg/mL (≈ 192 µM). In addition, the Activity in assay [2] is 29.5%. For the same compound, the inhibition in assay [3] is 26.5%; in assay [4] it was 70.5%.

For the compound `CCOc1ccc(S(=O)(=O)N2CCCCC2)cc1-c1nnc2c(n1)c(C)nn2C`, the IC50 in assay [1] was found to be 120 µg/mL (≈ 288 µM). Also, the Activity in assay [2] was determined as 40.2%. Also, the inhibition stood at 29.5% in assay [3] and 59.8% in assay [4].

In assay [1], `CCOc1ccc(S(=O)(=O)N2CCN(C)CC2)cc1-c1nnc2nn(C)c(C)c2n1` gave an IC50 of 140 µg/mL (≈ 324 µM). The Activity in assay [2] is 45.2%. In addition, the inhibition is 0% in assay [3] and 54.8% in assay [4].

As to `CCOc1ccc(S(=O)(=O)N(CC)CC)cc1-c1nnc2c(n1)c(C)nn2C`, in assay [1], the half-inhibitory concentration (IC50) is 120 µg/mL (≈ 297 µM). In addition, in assay [2], the Activity is 31.7%. For the same compound, the inhibition in assay [3] was 16.4%; in assay [4], 68.3%.

`CCOc1ccc(S(=O)(=O)N2CCN(C)CC2)cc1-c1nnc2c(n1)c(C)nn2C`: the IC50 in assay [1] worked out at 110 µg/mL (≈ 255 µM). The Activity in assay [2] turned out to be 41.2%. Also, the inhibition in assay [3] was determined as 6%; in assay [4], 58.8%.

As for `c1nnc2[nH]ncc2n1`, the inhibition result in assay [5] was “Active”. In assay [6], the inhibition is 48%.
